pKi: −log10 of the molar value. Read-outs that look alike come from different tables or passages of the source.
What was measured:
human P2Y12R = details: human P2Y12R-transfected HEK cells; cited from earlier work
[1] = format: in vivo, Wistar rats; details: for area under the curve, brain time–activity curve: 60 min scan; for area under the curve, brain time–activity curve / SUVmax brain: n = 2
P2Y12R [2] = biological target: T1, P2Y12R (Rattus norvegicus, UniProt Q9EPX4); assay: in vitro autoradiography on rat brain sections using [18F]3; format: binding
T1 sequence (Q9EPX4 whole entry): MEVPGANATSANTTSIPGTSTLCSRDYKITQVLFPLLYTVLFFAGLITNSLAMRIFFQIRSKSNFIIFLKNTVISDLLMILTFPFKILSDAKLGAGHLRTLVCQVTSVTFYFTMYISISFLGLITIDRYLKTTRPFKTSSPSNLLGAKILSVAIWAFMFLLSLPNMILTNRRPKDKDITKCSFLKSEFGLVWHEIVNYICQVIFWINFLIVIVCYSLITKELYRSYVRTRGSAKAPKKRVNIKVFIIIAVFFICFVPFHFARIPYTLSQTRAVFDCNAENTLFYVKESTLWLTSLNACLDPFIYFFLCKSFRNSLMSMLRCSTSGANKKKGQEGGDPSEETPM
Outline: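 Flash-frozen rat brain sections (10 μm) were prewashed 15 min in 50 mM Tris-HCl pH 7.4 and air-dried. They were then incubated 30 min with 18F tracer (0.1 MBq·mL–1) in 50 mM Tris-HCl/3% BSA pH 7.4, with or without P2Y12R inhibitor at 1 μM. Sections were washed twice for 1 min in cold 5 mM Tris-HCl (4 °C), dipped in ice-cold water and dried, then exposed to a phosphor screen for 10 min. Whole-brain ROI binding was expressed as % of no-inhibitor binding; n = 3.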

[3] = previously determined using the same method; cited from earlier work
[4] = previously reported biodistribution data, 5 and 15 min post-injection; cited from earlier work
P2Y12R [5] = biological target: T1, P2Y12R; format: in vivo, Wistar rats
Outline: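 Male Wistar rats (12–15 weeks, 250–350 g) under isoflurane anesthesia; n = 4 per group. Both groups received tariquidar 15 mg/kg iv. The blocking group also received unlabeled test compound 5 mg/kg together with the tariquidar. The 18F tracer (10–25 MBq) was given iv via tail vein, followed immediately by a dynamic PET scan. Whole-brain ROI time–activity curves were expressed as SUV, mean ± standard deviation.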

[6] = baseline, after the initial perfusion peak, iv
[7] = efflux transporter blocking with tariquidar

Row | area under the curve, brain time–activity curve ([1]; baseline) | SUVmax brain [1, 6] | area under the curve, brain time–activity curve [1, 7] | SMILES | pKi (human P2Y12R) | further results
1 | – | – | – | CCc1cc2c(N3CCN(C(=O)c4ccc(-c5ccccc5)cc4)CC3)nc(N3CCNC(=O)C3)nc2s1 [compound 2, 4-(4-(4-([1,1′-Biphenyl]-4-carbonyl)piperazin-1-yl)-6-ethylthieno[2,3-d]pyrimidin-2-yl)piperazin-2-one] | 8.05 | –
2 | – | – | – | CCCc1cc2c(N3CCn4c(nnc4C(F)(F)F)C3)nc(OCCF)nc2s1 [compound 3, 2-(2-Fluoroethoxy)-6-propyl-4-(3-(trifluoromethyl)-5,6-dihydro-[1,2,4]triazolo[4,3-a]pyrazin-7(8H)-yl)thieno[2,3-d]pyrimidine] | 9.52 | efflux transporter substrate behavior ([1]; rats, tariquidar blocking of P-glycoprotein and breast cancer resistance protein): strong substrate for efflux transporters; blocking efficiency of [18F]3 binding (P2Y12R [2]; inhibitor co-incubated at 1 μM, n = 3): about 70%
3 | 3.8 ± 0.7 | 0.1 | 5.2 ± 0.2 | CCOC(=O)c1cc(C#N)c(N2CC(N[11C](=O)NS(=O)(=O)c3ccc(Cl)s3)C2)nc1C [[^11C]1, Ethyl 6-(3-(3-((5-Chlorothiophen-2-yl)sulfonyl)[^11C]ureido)azetidin-1-yl)-5-cyano-2-methylnicotinate] | – | log D7.4 [3]: 1.93 ± 0.02; %ID/g in rat brain [4]: < 0.1 %ID/g
4 | 4.4 ± 0.1 | 0.2 | 27.6 ± 1.1 | CCCc1cc2c(N3CCn4c(nnc4C(F)(F)F)C3)nc(OCC[18F])nc2s1 [[^18F]3, 2-(2-[^18F]Fluoroethoxy)-6-propyl-4-(3-(trifluoromethyl)-5,6-dihydro-[1,2,4]triazolo[4,3-a]pyrazin-7(8H)-yl)thieno[2,3-d]pyrimidine] | – | SUVmax brain ([1]; efflux transporter blocking with tariquidar 15 mg/kg iv): 1.0; selective and specific binding (P2Y12R [2]): approximately 70%; area under the curve, whole brain time–activity curve (P2Y12R [5]; baseline: tariquidar + tracer, n = 4): 24.1 ± 0.5; area under the curve, whole brain time–activity curve (P2Y12R [5]; blocking: tariquidar + unlabeled 3 (5 mg/kg) and tracer, n = 4, p = 0.04): 20.6 ± 0.7
